From ChEMBL document CHEMBL1145074, “Binding of tetrahydrocarboline derivatives at human 5-HT5A receptors” (J Med Chem, 2003)

How the values were obtained:
[1] = target: 5-hydroxytryptamine receptor 5A (Mus musculus, UniProt P30966); assay: Binding affinity towards mouse 5-hydroxytryptamine 5A receptor using LSD as radioligand
[2] = target: 5-hydroxytryptamine receptor 2A (Rattus norvegicus, UniProt P14842); assay: Binding affinity towards rat 5-hydroxytryptamine 2A receptor expressed in NIH3T3 cells using [3H]ketanserin as radioligand; format: cell-based
5-hydroxytryptamine receptor 2A, sequence (P14842 whole entry): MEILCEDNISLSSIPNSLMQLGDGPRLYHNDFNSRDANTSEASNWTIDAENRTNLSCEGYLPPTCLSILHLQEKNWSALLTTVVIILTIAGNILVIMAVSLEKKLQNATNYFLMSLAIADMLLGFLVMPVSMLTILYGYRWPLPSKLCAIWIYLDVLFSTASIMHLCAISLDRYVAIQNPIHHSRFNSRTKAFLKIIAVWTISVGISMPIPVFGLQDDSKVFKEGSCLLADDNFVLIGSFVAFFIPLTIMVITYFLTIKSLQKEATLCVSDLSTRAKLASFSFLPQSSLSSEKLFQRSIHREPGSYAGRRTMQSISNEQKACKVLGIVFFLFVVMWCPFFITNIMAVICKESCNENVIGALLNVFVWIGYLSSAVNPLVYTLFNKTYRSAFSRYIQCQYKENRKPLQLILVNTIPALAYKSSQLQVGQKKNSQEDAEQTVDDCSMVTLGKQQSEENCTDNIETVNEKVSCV
In short: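 Membranes from confluent NIH-3T3 cells stably expressing rat 5-HT2A, washed by centrifugation in 50 mM Tris-HCl. ~10 μg protein incubated with 0.5 nM [3H]ketanserin and 11 test concentrations (10⁻¹⁰ to 10⁻⁵ M) in triplicate. Incubation was 30 min at 37 °C in Tris/EDTA/MgCl2/ascorbate pH 7.4. Nonspecific binding defined with 10 μM ketanserin. Bound ligand was filtered and counted. Ki from Cheng–Prusoff, ≥3 determinations.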

[3] = target: T1, 5-hydroxytryptamine receptor 5A (Homo sapiens, UniProt P47898); assay: Binding affinity towards human 5-hydroxytryptamine 5A receptor using LSD as radioligand
T1 sequence (P47898 whole entry): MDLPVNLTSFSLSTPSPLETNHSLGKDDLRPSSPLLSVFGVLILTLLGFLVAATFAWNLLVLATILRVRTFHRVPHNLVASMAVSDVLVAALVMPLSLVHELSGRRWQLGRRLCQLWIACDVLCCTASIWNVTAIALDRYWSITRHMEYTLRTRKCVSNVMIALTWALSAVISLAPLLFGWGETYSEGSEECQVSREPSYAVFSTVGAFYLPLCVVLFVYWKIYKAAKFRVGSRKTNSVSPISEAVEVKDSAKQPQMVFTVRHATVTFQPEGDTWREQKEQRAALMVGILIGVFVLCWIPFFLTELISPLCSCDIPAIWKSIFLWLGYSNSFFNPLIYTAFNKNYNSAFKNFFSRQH

[4] = target: T1, 5-hydroxytryptamine receptor 5A; assay: Binding affinity towards 5-hydroxytryptamine 5A receptor using lysergic acid diethylamide (LSD) as radioligand
In short: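 Radioligand competition binding at cloned 5-HT5A receptors (clone supplied by R. Hen). Nonspecific binding defined with 1 μM LSD.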

[5] = target: T2, 5-hydroxytryptamine receptor 2C (Rattus norvegicus, UniProt P08909); assay: Binding affinity towards rat 5-hydroxytryptamine 2C receptor expressed in A-9 cells using [3H]mesulergine as radioligand; format: cell-based
T2 sequence (P08909 whole entry): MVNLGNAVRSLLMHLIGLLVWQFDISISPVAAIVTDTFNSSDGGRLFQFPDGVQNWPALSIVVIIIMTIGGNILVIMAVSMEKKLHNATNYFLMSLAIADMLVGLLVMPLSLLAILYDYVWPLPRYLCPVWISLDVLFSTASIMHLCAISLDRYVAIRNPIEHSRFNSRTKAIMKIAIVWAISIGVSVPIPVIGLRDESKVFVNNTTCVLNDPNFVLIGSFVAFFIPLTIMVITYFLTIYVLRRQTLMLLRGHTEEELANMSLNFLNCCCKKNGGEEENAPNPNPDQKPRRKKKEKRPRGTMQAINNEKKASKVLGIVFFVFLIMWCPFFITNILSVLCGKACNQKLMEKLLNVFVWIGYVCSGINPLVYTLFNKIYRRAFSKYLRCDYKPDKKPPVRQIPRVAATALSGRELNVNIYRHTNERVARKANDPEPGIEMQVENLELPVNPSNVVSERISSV
In short: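 Rat 5-HT2C stably expressed in A-9 cells, grown to confluence; washed membranes (~10 μg protein) used. Competition against 2.0 nM [3H]mesulergine with 11 concentrations from 10⁻¹⁰ to 10⁻⁵ M, triplicate. Incubation 30 min, 37 °C, pH 7.4 Tris buffer with EDTA, MgCl2 and ascorbate. 1 μM mesulergine defined nonspecific binding. Filtration, scintillation counting. Ki via Cheng–Prusoff; at least three replicates.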

5-hydroxytryptamine receptor 5A (Mus musculus, UniProt P30966), sequence (P30966 whole entry): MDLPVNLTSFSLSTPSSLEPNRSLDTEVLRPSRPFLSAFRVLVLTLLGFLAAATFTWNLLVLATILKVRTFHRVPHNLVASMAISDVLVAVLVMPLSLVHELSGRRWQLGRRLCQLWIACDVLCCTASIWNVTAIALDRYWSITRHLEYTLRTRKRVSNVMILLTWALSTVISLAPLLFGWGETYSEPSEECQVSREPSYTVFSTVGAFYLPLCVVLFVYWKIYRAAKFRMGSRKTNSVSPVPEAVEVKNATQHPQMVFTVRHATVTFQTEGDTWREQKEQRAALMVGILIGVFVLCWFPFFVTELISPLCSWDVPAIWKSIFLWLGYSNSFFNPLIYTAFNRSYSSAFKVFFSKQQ

SMILES	Ki [1]	Ki [2]	Ki [3]	Ki [4]	Ki [5]
Cn1c2c(c3ccccc31)CN(CCCC(=O)c1ccccc1)CC2	135 nM	22 nM	168 nM	–	–
c1ccc2c3c([nH]c2c1)CNCC3 [TRYPTOLINE]	–	–	–	3.2 µM	–
Cn1c2c(c3ccccc31)CN(CCCOc1ccc([N+](=O)[O-])cc1)CC2	–	280 nM	250 nM	–	300 nM
Cn1c2c(c3ccccc31)CN(CCCCCc1ccccc1)CC2	120 nM	130 nM	174 nM	–	1000 nM
Cn1c2c(c3ccccc31)CN(CCCCc1ccccc1)CC2	130 nM	–	–	–	–
COc1ccc2[nH]c3c(C)nccc3c2c1	–	–	–	> 10 µM	–
CCn1c2c(c3ccccc31)CN(CCCOc1ccccc1)CC2	75 nM	50 nM	100 nM	–	215 nM
Cn1c2c(c3cc(Cl)ccc31)CN(CCCOc1ccc(F)cc1)CC2	180 nM	130 nM	270 nM	–	300 nM
Cn1c2c(c3ccccc31)CN(C/C=C/CCc1ccccc1)CC2	350 nM	60 nM	185 nM	–	245 nM
O=C(CCCN1CCc2[nH]c3ccccc3c2C1)c1ccc(F)cc1	512 nM	–	–	–	–
COc1ccc(OCCCN2CCc3c(c4ccccc4n3C)C2)cc1	–	100 nM	350 nM	–	–
Fc1ccc(OCCCN2CCCCC2)cc1	–	–	–	> 10 µM	–
Cn1c2c(c3ccccc31)CN(CCCO)CC2	1100 nM	–	1120 nM	–	–
COc1ccc2c3c([nH]c2c1)C=NCC3 [CGS-19281A]	–	–	–	> 10 µM	–
COc1ccc2c3c([nH]c2c1)C(C)=NCC3 [HARMALINE]	–	–	–	> 10 µM	–
Fc1ccc(OCCCN2CCc3[nH]c4ccccc4c3C2)cc1	75 nM	–	–	–	–
Cn1c2c(c3ccccc31)CCN(CCCOc1ccccc1)C2	360 nM	150 nM	620 nM	–	400 nM
Cn1c2c(c3ccccc31)CN(CCCOc1ccc(Cl)c(Cl)c1)CC2	–	195 nM	200 nM	–	–
Cn1c2c(c3ccccc31)CN(CCCCCCc1ccccc1)CC2	435 nM	185 nM	–	–	530 nM
c1ccc(OCCCN2CCc3[nH]c4ccccc4c3C2)cc1	600 nM	20 nM	–	–	160 nM
O=C(CCCN1CCc2c([nH]c3ccccc23)C1)c1ccccc1	550 nM	16 nM	–	–	115 nM
c1ccc(OCCCN2CCc3c([nH]c4ccccc34)C2)cc1	335 nM	50 nM	–	–	310 nM
Cn1c2c(c3ccccc31)CN(CCOc1ccc(F)cc1)CC2	–	175 nM	930 nM	–	235 nM
Cn1c2c(c3ccccc31)CN(CCCOc1cccc3ccccc13)CC2	650 nM	625 nM	–	–	400 nM
CC1=NCCc2c1[nH]c1cc(O)ccc21 [HARMALOL]	–	–	–	> 10 µM	–
Cn1c2c(c3ccccc31)CN(CCCOc1ccc(Cl)cc1)CC2	–	115 nM	200 nM	–	–
CC1NCCc2c1[nH]c1ccccc21 (stereo unspecified) [TETRAHYDROHARMAN]	–	–	–	> 10 µM	–
COc1ccc2c(c1)c1c(n2C)CCN(CCCOc2ccc(F)cc2)C1	98 nM	38 nM	165 nM	–	150 nM

SMILES	Ki [1]	Ki [2]	Ki [3]	Ki [4]	Ki [5]
c1ccc(Cn2c3c(c4ccccc42)CN(CCCOc2ccccc2)CC3)cc1	875 nM	65 nM	–	–	90 nM
Cn1c2c(c3ccccc31)CN(C/C=C\CCc1ccccc1)CC2	330 nM	120 nM	208 nM	–	285 nM
Fc1ccc(OCCCN2CCc3ccccc3C2)cc1	–	–	–	0.4 µM	–
Cn1c2c(c3ccccc31)CN(CCCC(=O)c1ccc(F)cc1)CC2	115 nM	60 nM	–	–	60 nM
Cn1ccc2c1CCN(CCCOc1ccc(F)cc1)C2	–	–	–	1.92 µM	–
Cn1c2c(c3ccccc31)CN(CCCOc1ccc3ccccc3c1)CC2	655 nM	480 nM	–	–	300 nM
Cn1c2c(c3ccccc31)CN(CCCOc1ccc(F)cc1)CC2	13 nM	30 nM	–	–	75 nM
Cn1c2c(c3cccc(Cl)c31)CN(CCCOc1ccc(F)cc1)CC2	590 nM	210 nM	225 nM	–	225 nM
COc1cccc2c3c(n(C)c12)CCN(CCCOc1ccc(F)cc1)C3	1220 nM	120 nM	1390 nM	–	225 nM
Cn1c2c(c3ccccc31)CNCC2	–	3100 nM	–	–	–
COc1ccc2c3c([nH]c2c1)CNCC3	–	–	–	> 10 µM	–
Cn1c2c(c3ccccc31)CC(CCCOc1ccc(N)cc1)CC2 (stereo unspecified)	–	–	–	> 10 µM	–
COc1ccc2c(c1)[nH]c1c(C)nccc12 [HARMINE]	–	–	–	> 10 µM	–
Cn1c2c(c3ccccc31)CN(CC#CCCc1ccccc1)CC2	1710 nM	–	1780 nM	–	–
COc1ccc2[nH]c3c(c2c1)CCN=C3C	–	–	–	> 10 µM	–
CN(C)CCCOc1ccc(F)cc1	–	–	–	> 10 µM	–
Cn1c2c(c3ccccc31)CN(CCCOCc1ccccc1)CC2	295 nM	225 nM	–	–	650 nM
COc1ccc2c3c([nH]c2c1)C(C)NCC3 (stereo unspecified)	–	–	–	> 10 µM	–
Cn1c2c(c3ccccc31)CN(CCCCc1ccc(F)cc1)CC2	95 nM	65 nM	–	–	–
CC1=NCCc2c1n(C)c1ccccc21	–	–	–	> 10 µM	–
Cn1c2c(c3ccccc31)CN(CCCOc1ccc(N)cc1)CC2	–	285 nM	190 nM	–	300 nM
Cn1c2c(c3ccccc31)CN(CCCC(O)c1ccc(F)cc1)CC2 (stereo unspecified)	225 nM	160 nM	285 nM	–	390 nM
Cn1c2c(c3ccccc31)CN(CCCc1ccccc1)CC2	250 nM	–	–	–	–
COc1ccc(CCCCN2CCc3c(c4ccccc4n3C)C2)cc1	90 nM	415 nM	–	–	990 nM
CN(CCCOc1ccc(F)cc1)Cc1cn(C)c2ccccc12	–	–	–	1.08 µM	–
Cn1c2c(c3ccccc31)CN(CCCOc1ccccc1)CC2	25 nM	70 nM	100 nM	–	285 nM
Cn1c2c(c3ccccc31)CN(CCC/C(=N/O)c1ccc(F)cc1)CC2	–	38 nM	340 nM	–	190 nM
